The text below walks through data of ChEMBL document CHEMBL1142198, “Diversity of ampicillin resistance genes and antimicrobial susceptibility patterns in Haemophilus influenzae strains isolated in Korea” (2007).

Values after ≈ are worked out from the molar mass of the structure shown.

Format in all cases: functional
The subject of assay [1] is Haemophilus influenzae. Briefly: Antimicrobial activity against Haemophilus influenzae strains causing clinical infections. In a few lines:
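Etest MICs for 196 clinical-infection isolates collected 2000–2005 at two Seoul tertiary-care hospitals. A 0.5 McFarland broth suspension was spread on Haemophilus test medium agar, strips applied once dry, then incubated 35°C, 5% CO2, 20 h. ATCC 49766 and ATCC 49247 served as controls in each batch.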

In assay [2] the test system is Haemophilus influenzae. Briefly: Antimicrobial activity against Haemophilus influenzae BLNAS strains. Put shortly:
(§1)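 Etest MIC determination on Haemophilus test medium agar inoculated evenly with a broth suspension equivalent to a 0.5 McFarland standard. Once dry, strips for 10 antibiotics applied; incubated 35°C, 5% CO2, 20 h. MIC read at complete growth inhibition. ATCC 49766 and ATCC 49247 included as controls in each batch. Korean clinical isolates 2000–2005 classified by nitrocefin disk and PCR.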

Assay [3] relates to Haemophilus influenzae. Briefly: Antimicrobial activity against Haemophilus influenzae BLPACR strains. In a few lines: as §1
For assay [4], the system named is Haemophilus influenzae. Briefly: Antimicrobial activity against Haemophilus influenzae BLNAR strains. In a few lines: as §1
The subject of assay [5] is Haemophilus influenzae. Briefly: Antimicrobial activity against Haemophilus influenzae strains that are normal flora. In a few lines: as §1
Assay [6] deals with Haemophilus influenzae. Briefly: Antimicrobial activity against Haemophilus influenzae BLPAR strains. Put shortly:
as §1

With `CC1(C)S[C@@H]2[C@H](NC(=O)[C@H](N)c3ccccc3)C(=O)N2[C@H]1C(=O)O` [AMPICILLIN], the MIC50 in the assay on Haemophilus influenzae [1] is 24 µg/mL (≈ 68.7 µM); in the assay with Haemophilus influenzae [2], 0.25 µg/mL (≈ 0.715 µM); against Haemophilus influenzae [3] it was 256 µg/mL (≈ 733 µM); in the assay on Haemophilus influenzae [4] it was 0.75 µg/mL (≈ 2.15 µM); against Haemophilus influenzae [5], 0.38 µg/mL (≈ 1.09 µM); against Haemophilus influenzae [6] it was 256 µg/mL (≈ 733 µM). In addition, the MIC90 was 256 µg/mL (≈ 733 µM) in the assay on Haemophilus influenzae [1]; 0.38 µg/mL (≈ 1.09 µM) against Haemophilus influenzae [2]; 256 µg/mL (≈ 733 µM) in the assay with Haemophilus influenzae [3]; 256 µg/mL (≈ 733 µM) against Haemophilus influenzae [4]; 256 µg/mL (≈ 733 µM) against Haemophilus influenzae [5]; 256 µg/mL (≈ 733 µM) with Haemophilus influenzae [6].
For `N[C@@H](C(=O)N[C@@H]1C(=O)N2C(C(=O)O)=C(Cl)CS[C@H]12)c1ccccc1` [CEFACLOR ANHYDROUS], the MIC50 was 8 µg/mL (≈ 21.8 µM) in the assay on Haemophilus influenzae [1]; 2 µg/mL (≈ 5.44 µM) against Haemophilus influenzae [2]; 16 µg/mL (≈ 43.5 µM) in the assay on Haemophilus influenzae [3]; 6 µg/mL (≈ 16.3 µM) with Haemophilus influenzae [4]; 2 µg/mL (≈ 5.44 µM) against Haemophilus influenzae [5]; 12 µg/mL (≈ 32.6 µM) against Haemophilus influenzae [6]. For the same compound, the MIC90 against Haemophilus influenzae [1] is 256 µg/mL (≈ 696 µM); against Haemophilus influenzae [2] it was 6 µg/mL (≈ 16.3 µM); with Haemophilus influenzae [3], 256 µg/mL (≈ 696 µM); in the assay with Haemophilus influenzae [4], 256 µg/mL (≈ 696 µM); against Haemophilus influenzae [5] it was 256 µg/mL (≈ 696 µM); with Haemophilus influenzae [6], 256 µg/mL (≈ 696 µM).
As to `C=CC1=C(C(=O)O)N2C(=O)[C@@H](NC(=O)/C(=N\OCC(=O)O)c3csc(N)n3)[C@H]2SC1` [CEFIXIME], the MIC50 in the assay on Haemophilus influenzae [1] was 0.047 µg/mL (≈ 0.104 µM); in the assay on Haemophilus influenzae [2], 0.023 µg/mL (≈ 0.0507 µM); against Haemophilus influenzae [3], 0.064 µg/mL (≈ 0.141 µM); in the assay with Haemophilus influenzae [4], 0.064 µg/mL (≈ 0.141 µM); with Haemophilus influenzae [5] it was 0.047 µg/mL (≈ 0.104 µM); in the assay on Haemophilus influenzae [6], 0.047 µg/mL (≈ 0.104 µM). Also, the MIC90 against Haemophilus influenzae [1] was found to be 0.75 µg/mL (≈ 1.65 µM); with Haemophilus influenzae [2] it was 0.064 µg/mL (≈ 0.141 µM); against Haemophilus influenzae [3], 256 µg/mL (≈ 565 µM); in the assay on Haemophilus influenzae [4] it was 32 µg/mL (≈ 70.6 µM); with Haemophilus influenzae [5], 32 µg/mL (≈ 70.6 µM); in the assay with Haemophilus influenzae [6], 32 µg/mL (≈ 70.6 µM).
Turning to `CO/N=C(\C(=O)N[C@@H]1C(=O)N2C(C(=O)O)=C(COC(N)=O)CS[C@H]12)c1ccco1` [CEFUROXIME], the MIC50 turned out to be 1 µg/mL (≈ 2.36 µM) with Haemophilus influenzae [1]; 0.5 µg/mL (≈ 1.18 µM) with Haemophilus influenzae [2]; 1 µg/mL (≈ 2.36 µM) against Haemophilus influenzae [3]; 1 µg/mL (≈ 2.36 µM) with Haemophilus influenzae [4]; 0.5 µg/mL (≈ 1.18 µM) in the assay with Haemophilus influenzae [5]; 1 µg/mL (≈ 2.36 µM) with Haemophilus influenzae [6]. Also, the MIC90 in the assay on Haemophilus influenzae [1] came out at 8 µg/mL (≈ 18.9 µM); with Haemophilus influenzae [2], 1 µg/mL (≈ 2.36 µM); with Haemophilus influenzae [3] it was 256 µg/mL (≈ 603 µM); against Haemophilus influenzae [4] it was 8 µg/mL (≈ 18.9 µM); in the assay with Haemophilus influenzae [5], 256 µg/mL (≈ 603 µM); with Haemophilus influenzae [6], 256 µg/mL (≈ 603 µM).
For `O=C(N[C@H](CO)[C@H](O)c1ccc([N+](=O)[O-])cc1)C(Cl)Cl` [CHLORAMPHENICOL], the MIC50 is 0.5 µg/mL (≈ 1.55 µM) against Haemophilus influenzae [1]; 0.5 µg/mL (≈ 1.55 µM) in the assay on Haemophilus influenzae [2]; 0.5 µg/mL (≈ 1.55 µM) in the assay with Haemophilus influenzae [3]; 0.5 µg/mL (≈ 1.55 µM) in the assay with Haemophilus influenzae [4]; 0.75 µg/mL (≈ 2.32 µM) against Haemophilus influenzae [5]; 0.75 µg/mL (≈ 2.32 µM) in the assay with Haemophilus influenzae [6]. Further, the MIC90 is 8 µg/mL (≈ 24.8 µM) against Haemophilus influenzae [1]; 0.75 µg/mL (≈ 2.32 µM) against Haemophilus influenzae [2]; 8 µg/mL (≈ 24.8 µM) in the assay with Haemophilus influenzae [3]; 6 µg/mL (≈ 18.6 µM) in the assay with Haemophilus influenzae [4]; 4 µg/mL (≈ 12.4 µM) with Haemophilus influenzae [5]; 12 µg/mL (≈ 37.1 µM) against Haemophilus influenzae [6].
Regarding `CC[C@H]1OC(=O)[C@H](C)[C@@H](O[C@H]2C[C@@](C)(OC)[C@@H](O)[C@H](C)O2)[C@H](C)[C@@H](O[C@@H]2O[C@H](C)C[C@H](N(C)C)[C@H]2O)[C@](C)(OC)C[C@@H](C)C(=O)[C@H](C)[C@@H](O)[C@]1(C)O` [CLARITHROMYCIN], the MIC50 with Haemophilus influenzae [1] was 16 µg/mL (≈ 21.4 µM); in the assay on Haemophilus influenzae [2], 16 µg/mL (≈ 21.4 µM); against Haemophilus influenzae [3], 16 µg/mL (≈ 21.4 µM); in the assay with Haemophilus influenzae [4], 12 µg/mL (≈ 16 µM); against Haemophilus influenzae [5], 16 µg/mL (≈ 21.4 µM); against Haemophilus influenzae [6], 16 µg/mL (≈ 21.4 µM). In addition, the MIC90 in the assay with Haemophilus influenzae [1] was 32 µg/mL (≈ 42.8 µM); against Haemophilus influenzae [2], 24 µg/mL (≈ 32.1 µM); in the assay with Haemophilus influenzae [3], 256 µg/mL (≈ 342 µM); in the assay on Haemophilus influenzae [4] it was 24 µg/mL (≈ 32.1 µM); against Haemophilus influenzae [5], 32 µg/mL (≈ 42.8 µM); with Haemophilus influenzae [6], 32 µg/mL (≈ 42.8 µM).
Consider `C[C@H]1COc2c(N3CCN(C)CC3)c(F)cc3c(=O)c(C(=O)O)cn1c23.C[C@H]1COc2c(N3CCN(C)CC3)c(F)cc3c(=O)c(C(=O)O)cn1c23.O` [LEVOFLOXACIN], for which the MIC50 was determined as 0.016 µg/mL in the assay on Haemophilus influenzae [1]; 0.016 µg/mL against Haemophilus influenzae [2]; 0.016 µg/mL in the assay on Haemophilus influenzae [3]; 0.023 µg/mL against Haemophilus influenzae [4]; 0.023 µg/mL against Haemophilus influenzae [5]; 0.016 µg/mL with Haemophilus influenzae [6]. For the same compound, the MIC90 in the assay on Haemophilus influenzae [1] was 0.32 µg/mL; in the assay with Haemophilus influenzae [2], 0.032 µg/mL; in the assay on Haemophilus influenzae [3] it was 0.047 µg/mL; against Haemophilus influenzae [4], 1 µg/mL; against Haemophilus influenzae [5], 1 µg/mL; against Haemophilus influenzae [6], 0.032 µg/mL.
In the case of `C[C@@H](O)[C@H]1C(=O)N2C(C(=O)O)=C(S[C@@H]3CN[C@H](C(=O)N(C)C)C3)[C@H](C)[C@H]12` [MEROPENEM], the MIC50 against Haemophilus influenzae [1] was found to be 0.094 µg/mL (≈ 0.245 µM); against Haemophilus influenzae [2], 0.064 µg/mL (≈ 0.167 µM); against Haemophilus influenzae [3], 0.19 µg/mL (≈ 0.495 µM); against Haemophilus influenzae [4], 0.125 µg/mL (≈ 0.326 µM); against Haemophilus influenzae [5], 0.094 µg/mL (≈ 0.245 µM); in the assay with Haemophilus influenzae [6], 0.094 µg/mL (≈ 0.245 µM). In addition, the MIC90 against Haemophilus influenzae [1] stood at 32 µg/mL (≈ 83.4 µM); in the assay with Haemophilus influenzae [2], 0.125 µg/mL (≈ 0.326 µM); with Haemophilus influenzae [3] it was 0.38 µg/mL (≈ 0.991 µM); in the assay on Haemophilus influenzae [4], 32 µg/mL (≈ 83.4 µM); in the assay on Haemophilus influenzae [5], 32 µg/mL (≈ 83.4 µM); in the assay on Haemophilus influenzae [6], 32 µg/mL (≈ 83.4 µM).
